# tolC growth inh – growth inhibitors of E. coli BW25113 tolC mutant; 65,000 compounds, 2.2% hits; growth inhibition, % at 10 µM (by protocol); OD615;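 active means growth inhibition at or above a cutoff equal to the mean over every tested compound plus 3 SD, cut at about 60% in these data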;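 further: growth measured after 20 h incubation at 37 °C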
#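 signal = optical density read at 615 nm | test system = E. coli ΔtolC::kan strain BW25113 | timing = 20 h compound exposure of bacteria at 37 °C | buffer or medium = LB medium plus 50 µg/mL kanamycin | compound dosing = 10 µM final, single dose | evaluation = % inhibition of E. coli growth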
# CYP2C9 inh – human CYP2C9 inhibition | inhibition, % at 5 µM | P11712 | 96,000 compounds, 20% hits | CYP2C9 Supersomes, luciferin-H conversion, luminescence | AID 777;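 active means blocking of liver enzyme CYP2C9 beyond about 50% at 5 µM, limit read from the data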
# CYP2C19 activ – activators of human cytochrome P450 2C19; P33261; recombinant CYP2C19, luciferin-H EGE luminescence; stronger effect = higher value; 0 = fully inhibited enzyme, 1 = untreated enzyme; activation factor at 5 µM; 96,000 tested, under 10 active;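 active means activation factor of at least 2 at 5 µM in the primary screen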;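 further: 0 = wells with 2.5 mM tranylcypromine and 1 = vehicle-only wells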
# Target sequence (P33261 whole entry, looked up): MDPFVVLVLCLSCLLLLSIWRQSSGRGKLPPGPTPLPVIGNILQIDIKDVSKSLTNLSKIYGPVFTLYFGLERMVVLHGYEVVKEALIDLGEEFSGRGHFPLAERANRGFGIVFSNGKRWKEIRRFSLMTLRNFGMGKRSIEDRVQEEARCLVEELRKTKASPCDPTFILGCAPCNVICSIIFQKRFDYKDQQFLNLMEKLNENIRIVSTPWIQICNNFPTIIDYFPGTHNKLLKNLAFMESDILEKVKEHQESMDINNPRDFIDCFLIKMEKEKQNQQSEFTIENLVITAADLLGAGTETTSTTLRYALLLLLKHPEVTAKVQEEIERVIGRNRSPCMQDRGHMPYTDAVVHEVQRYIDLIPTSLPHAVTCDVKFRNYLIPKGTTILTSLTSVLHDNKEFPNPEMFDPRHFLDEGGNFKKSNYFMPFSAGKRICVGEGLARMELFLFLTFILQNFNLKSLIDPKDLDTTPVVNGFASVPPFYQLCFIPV
# Ecoli WT expand – growth inhibitors of E. coli BW25113 wild type | AID 710 | 98,000 compounds, 0.15% hits | growth inhibition, % at 100 µM | OD600 absorbance;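 active means growth inhibition above about 50% at one test dose, limit read from the data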;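 further: growth measured after 20 h incubation at 37 °C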
# CYP2C19 inhib – inhibitors of human CYP2C19 | 96,000 compounds, 21% hits | P33261 | CYP2C19 Supersomes, luciferin-H EGE luminescence, 30 min | AID 778 | inhibition, % at 5 µM;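 active means CYP2C19 inhibition above a set limit at 5 µM in the primary screen, cut at about 50% in these data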;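 further: plate controls were negative control wells for no effect and 2.5 mM tranylcypromine positive control for full effect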
# CYP2C9 act – CYP2C9 (human) activation | activation factor at 5 µM | recombinant CYP2C9, luciferin-H conversion, luminescence; stronger effect = higher value; factor 1 = untreated enzyme, 0 = blocked | AID 1024 | 96,000 compounds, 1.4% hits;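 active means activation factor of 2 or more for CYP2C9 at a 5 µM dose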;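 further: 0 = sulfaphenazole-blocked wells and 1 = vehicle-only wells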
# An asterisk follows results filed as active; / = not tested or not shown. Only some compounds are listed: those with a hit (about 29% of all), similar ones and a draw of the others.
SMILES,tolC growth inh,CYP2C9 inh,CYP2C19 activ,Ecoli WT expand,CYP2C19 inhib,CYP2C9 act
COc1ccc(NC(=O)c2ccc(-n3nc(C)c[n+]3[O-])cc2)cc1,-20,29,0.9,0,7,0.7
COCCOC(=O)c1c(C)oc2ccc(O)c(CN3CCC(C)CC3)c12,-10,15,0.5,1,51*,0.8
COCCn1c(SCC(=O)Nc2ccc(NC(=O)c3ccco3)c(OC)c2)nc2ccccc2c1=O,/,21,1,-3,-2,0.8
O=C(c1cc(-c2ccncc2)nc2ccccc12)N1CCN(c2ccccn2)CC1,7,85*,0.6,2,39,0.1
O=C(COc1ccc(-n2cnnn2)cc1)NC1CCCCC1,-8,26,0.6,/,38,0.7
O=C(NCCOC(=O)c1ccccc1C(=O)OCCNC(=O)c1cccnc1)c1cccnc1,/,68*,0,-2,96*,0.3
CC(C)CN(C(=O)COC(=O)CCc1c[nH]c2ccccc12)C1CCS(=O)(=O)C1 (stereo not given),-13,-124,0.8,2,16,2.2*
COCCCn1c(SCC(=O)NC(C)C)nnc1-c1ccccc1,-14,-6,1,1,5,1.1
CN(CCc1ccccn1)Cc1ccc(Cl)cc1,-3,-24,0.5,4,53*,1.2
CCCNC(=O)c1cccc(C(F)(F)F)c1,/,-1,0.9,4,10,1
CCOc1cc(C)c(C(C)C)cc1S(=O)(=O)NCc1ccccn1,9,-12,0.8,-2,22,1.1
COc1ccccc1NC(=O)CSc1nc2ccccc2cc1Cc1ccccc1,/,55*,0,-20,99*,0.4
CC1(C)CC(=O)C2=C(C1)NC(=O)CC2c1ccc(N(CCC#N)CCC#N)cc1 (stereo not given),4,-8,1.1,-3,-7,1.1
Cc1cccc(NC(=S)NNC(=O)c2sccc2C)c1,/,88*,0.3,-4,73*,0.1
COc1cccc(/C=C/c2ccncc2)c1OC,6,98*,0,4,99*,0
COc1ccc(S(=O)(=O)N2CCC(C(=O)N3CCCC3)CC2)cc1Cl,16,22,0.1,8,89*,0.8
CC(=O)c1c(C)[nH]c(C(=O)CSc2nnc(-c3ccc(Cl)cc3)n2CC2CCCO2)c1C (stereo not given),/,11,0.9,-1,9,0.9
Cc1ccc(SCCNC(=S)Nc2ccc(C)c(C)c2)cc1,/,29,0.6,5,44,0.7
CCOC(=O)c1cnn2c(C(F)(F)F)cc(-c3cn(C)nc3C)nc12,14,85*,0.4,2,57*,0.2
COCCSc1nc2c(c(=O)[nH]c(=O)n2C)n1Cc1cccc(C)c1,-1,/,/,-1,/,/
CCOC(=O)C1CCN(S(=O)(=O)c2ccc(OCC)cc2)CC1,12,-11,0.1,-15,94*,1.1
O=C(CCNS(=O)(=O)c1cccs1)N1CCc2ccccc2C1,-2,3,0.4,-3,59*,1
COCCCNC(NC(=O)c1ccc(Cl)cc1)C(Cl)(Cl)Cl (stereo not given),/,25,0.6,4,43,0.7
COC(=O)C1=C(C)N(Cc2ccc(OC)cc2)C(=O)C1,/,34,0,2,97*,0.7
Cc1ccc(C(=O)Cn2nnc3c(sc4nc5c(c(-c6ccccc6)c43)CCC5)c2=O)cc1,/,32,1.1,-13,-6,0.7
SMILES,tolC growth inh,CYP2C9 inh,CYP2C19 activ,Ecoli WT expand,CYP2C19 inhib,CYP2C9 act
CC(C)[C@H](NC(=O)c1cccc(S(=O)(=O)N2CCCC2)c1)c1nc2ccccc2[nH]1,/,-3,0.8,-3,18,1
Cc1nn(Cc2ccccc2)c(C)c1NC(=O)CSc1nc(C2CC2)nc2c1cnn2-c1ccccc1,/,64*,0.9,-1,11,0.4
COc1ccc(OC)c(S(=O)(=O)NC(C)(C)C)c1,/,20,0.5,2,52*,0.8
CCOC(=O)C(NS(=O)(=O)c1ccccc1)(C(F)(F)F)P(=O)(OCC(C)C)OCC(C)C (stereo not given),/,16,0.9,9,10,0.8
COc1ccccc1N(CC(=O)Nc1ccccc1C)S(C)(=O)=O,5,/,/,/,/,/
Nc1nonc1-n1nnc(C(=O)c2ccccc2)c1-c1ccccc1,3,91*,0,3,98*,0.1
CCCCN(C)S(=O)(=O)c1ccc(C(=O)Nc2nnc(CSC)o2)cc1,98*,85*,1,14,4,0.2
CCn1c(=O)cc(NC2=NCC(C)CN2c2cccc(Cl)c2)n(C)c1=O (stereo not given),-3,34,0.9,2,12,0.7
CCOC(=O)c1c(-c2ccc(C)o2)csc1NC(=O)CSc1nnnn1-c1ccccc1,18,96*,0.2,-24,80*,0
CC(C)NC(=S)Nc1ccc(Oc2ccccc2)cc1,/,40,0.3,22,72*,0.6
CC(NC(=O)c1cc2sccc2n1C)c1ccc2c(c1)OCCO2 (stereo not given),9,82*,0.8,-7,22,0.2
c1csc(-c2csc(-c3cccs3)n2)c1,3,-1,1.1,5,-7,1
CC1=NN(C(=O)Cc2ccc([N+](=O)[O-])cc2)C(O)(c2ccccc2)C1 (stereo not given),/,33,0.4,-10,59*,0.7
c1ccc(COc2ccc(OCCCNC3CCCC3)cc2)cc1,/,1,0.9,20,11,1
COc1ccc(-c2nnc3n2N=C(C)CS3)cc1OC,-5,-2,1,-1,1,1
C=CCN(C(=O)CNC(=O)c1ccco1)C(C(=O)NC1CCCCC1)c1ccccc1 (stereo not given),9,70*,0.2,6,83*,0.3
Cc1ccc(S(=O)(=O)N2CCN(C(=O)c3ccc(OCc4c(C)noc4C)cc3)CC2)cc1,-7,29,1,-7,3,0.7
Cc1c2cc(O)c(=O)cc-2oc2cc(O)c(O)cc12,/,82*,0.7,4,25,0.2
O=C(Cc1c(C(=O)O)[nH]c2ccccc12)NC1CCN(Cc2ccccc2)CC1,8,/,/,/,/,/
NCCCCCc1nnc(SCc2cccc(Cl)c2)o1,-9,32,0.4,7,65*,0.7
Oc1ccc(CN2CCc3ccccc3C2)c2cccnc12,/,-30,1,62*,0,1.3
Cc1ccsc1C(=O)NNC(=S)NCC(C)C,/,28,0.1,7,91*,0.7
C=CCn1c(COC)nnc1SCC(=O)c1ccc(F)cc1,-14,-17,0.6,8,36,1.2
Cc1cccc(Cn2cc(SCC(=O)Nc3nccs3)c3ccccc32)c1,/,60*,1.1,-12,-14,0.4
CCOc1ccc(NC(=O)C2CCCN(S(=O)(=O)c3c(C)n[nH]c3C)C2)cc1 (stereo not given),2,/,/,/,/,/
COc1ccc(-c2noc(-c3ccc(Br)o3)n2)cc1OC,-26,-8,1,7,4,1.1
Cc1nn(-c2ccc(Cl)cc2)c2[nH]c(=O)c(CNCc3ccc4c(c3)OCO4)cc12,45,56*,0.4,3,65*,0.4

# Assay outcomes (PubChem BioAssay)
